Each structure is given as a SMILES string. Non-standard residues stand in square brackets, D forms with d. Residues, ends and D or L forms follow the SMILES beside them. ξ: configuration not given here. Aoe(9ξ) = N[C@@H](CCCCCC(=O)C1CO1)C(=O)O; dPip = O=C(O)[C@H]1CCCCN1

One test addresses T1, Histone deacetylase HD2 (Zea mays, UniProt Q94F81).
T1 sequence (Q94F81 whole entry): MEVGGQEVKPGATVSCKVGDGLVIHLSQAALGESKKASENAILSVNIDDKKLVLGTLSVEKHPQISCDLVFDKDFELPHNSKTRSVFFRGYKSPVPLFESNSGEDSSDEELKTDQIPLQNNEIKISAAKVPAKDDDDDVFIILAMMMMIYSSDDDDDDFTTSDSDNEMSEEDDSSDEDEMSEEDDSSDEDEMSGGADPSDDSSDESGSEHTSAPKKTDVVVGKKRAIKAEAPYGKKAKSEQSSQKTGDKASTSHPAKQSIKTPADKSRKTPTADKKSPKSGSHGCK
As to the kind of experiment: Tested for maize Histone deacetylase 2 inhibitory activity. The method in brief: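 Purified maize HD2 enzyme was incubated with compounds and [³H]-acetate pre-labeled chicken reticulocyte histones (added from a 4 mg/mL stock) for 30 min at 30 °C. The reaction was stopped with HCl/acetate, and released [³H]-acetate was extracted into ethyl acetate. The upper phase was counted by liquid scintillation. IC50 is the mean of at least three separate experiments.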

Test [1] in a line: Inhibitory activity against maize Histone deacetylase 1-B. More on the design: species or system Zea mays.
Test [2] in a line: Inhibitory activity afgainst maize Histone deacetylase 1-A. More on the design: species or system Zea mays.
A short description of test [3]: Fold selectivity for classIIa HDAC.
Test [4] deals with T2, Histone deacetylase 1 (Homo sapiens, UniProt Q13547). As to the kind of experiment: Inhibition of Histone deacetylase 1 induced acetylated histone in mammalian cells. In kind it is cell-based.
Test [5] can be described thus: (§1) Tested for inhibition of Histone deacetylase 6 induced acetylated tubulin in mammalian cells. In kind it is cell-based.
Test [6] is described as follows: Inhibition of Histone deacetylase 4 in mammalian cells. The test is classed as cell-based.
The target of a further test is Histone deacetylase 4 (Homo sapiens, UniProt P56524). As to the kind of experiment: Inhibition of Histone deacetylase 4 in mammalian cells. In kind it is cell-based.
The target of test [7] is T3, Protein deacetylase HDAC6 (Homo sapiens, UniProt Q9UBN7).
T3 sequence (Q9UBN7 whole entry): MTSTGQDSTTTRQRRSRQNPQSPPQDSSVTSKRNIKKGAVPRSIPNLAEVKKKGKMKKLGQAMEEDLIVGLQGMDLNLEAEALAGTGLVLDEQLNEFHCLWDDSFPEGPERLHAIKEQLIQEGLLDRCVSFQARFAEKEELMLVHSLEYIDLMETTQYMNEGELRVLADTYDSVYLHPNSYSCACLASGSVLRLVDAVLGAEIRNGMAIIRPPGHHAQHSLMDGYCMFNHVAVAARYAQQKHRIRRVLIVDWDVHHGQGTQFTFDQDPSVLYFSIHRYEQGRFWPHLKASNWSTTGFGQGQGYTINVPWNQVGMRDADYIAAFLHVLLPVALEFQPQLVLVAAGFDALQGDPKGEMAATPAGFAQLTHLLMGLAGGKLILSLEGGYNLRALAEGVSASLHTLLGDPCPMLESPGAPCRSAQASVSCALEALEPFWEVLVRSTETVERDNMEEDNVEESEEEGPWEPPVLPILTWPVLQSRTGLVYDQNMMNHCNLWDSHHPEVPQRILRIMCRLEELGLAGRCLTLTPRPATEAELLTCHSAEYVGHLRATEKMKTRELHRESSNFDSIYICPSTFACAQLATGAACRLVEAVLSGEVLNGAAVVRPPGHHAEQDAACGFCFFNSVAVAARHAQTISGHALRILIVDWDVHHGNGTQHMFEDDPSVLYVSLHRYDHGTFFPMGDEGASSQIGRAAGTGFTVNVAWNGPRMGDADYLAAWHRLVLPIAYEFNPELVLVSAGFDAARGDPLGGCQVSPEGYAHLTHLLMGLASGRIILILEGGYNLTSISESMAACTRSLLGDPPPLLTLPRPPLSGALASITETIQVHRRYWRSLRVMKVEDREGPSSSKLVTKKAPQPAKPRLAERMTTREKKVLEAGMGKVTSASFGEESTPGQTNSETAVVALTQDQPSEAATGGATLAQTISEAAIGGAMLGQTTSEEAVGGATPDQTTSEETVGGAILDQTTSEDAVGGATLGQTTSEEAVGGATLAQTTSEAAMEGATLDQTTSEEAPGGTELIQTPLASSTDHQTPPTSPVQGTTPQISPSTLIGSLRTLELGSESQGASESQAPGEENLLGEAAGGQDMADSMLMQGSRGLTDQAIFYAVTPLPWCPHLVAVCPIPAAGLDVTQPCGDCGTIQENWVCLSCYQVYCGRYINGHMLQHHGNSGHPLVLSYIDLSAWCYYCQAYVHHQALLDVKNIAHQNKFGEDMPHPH
The description is as §1. In kind it is cell-based.

For test [8], the target named is T2, Histone deacetylase 1. As to the kind of experiment: Inhibition of Histone deacetylase 1 induced acetylated histone in mammalian cells. The test is classed as cell-based.

T2 sequence (Q13547 whole entry): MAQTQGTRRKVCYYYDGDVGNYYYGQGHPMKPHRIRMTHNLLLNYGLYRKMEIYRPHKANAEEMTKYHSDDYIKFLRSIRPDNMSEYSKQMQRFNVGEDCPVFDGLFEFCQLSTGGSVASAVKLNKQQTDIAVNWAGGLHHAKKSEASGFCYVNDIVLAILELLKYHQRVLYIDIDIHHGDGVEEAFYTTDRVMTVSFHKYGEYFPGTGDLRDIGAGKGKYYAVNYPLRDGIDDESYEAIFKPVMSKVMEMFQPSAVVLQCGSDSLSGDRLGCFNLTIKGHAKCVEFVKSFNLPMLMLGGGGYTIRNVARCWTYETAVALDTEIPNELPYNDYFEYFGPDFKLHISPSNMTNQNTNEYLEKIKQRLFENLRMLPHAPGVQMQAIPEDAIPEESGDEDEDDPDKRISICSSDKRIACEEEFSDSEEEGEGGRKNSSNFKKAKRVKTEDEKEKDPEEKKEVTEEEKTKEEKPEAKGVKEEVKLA
Histone deacetylase 4, sequence (P56524 whole entry): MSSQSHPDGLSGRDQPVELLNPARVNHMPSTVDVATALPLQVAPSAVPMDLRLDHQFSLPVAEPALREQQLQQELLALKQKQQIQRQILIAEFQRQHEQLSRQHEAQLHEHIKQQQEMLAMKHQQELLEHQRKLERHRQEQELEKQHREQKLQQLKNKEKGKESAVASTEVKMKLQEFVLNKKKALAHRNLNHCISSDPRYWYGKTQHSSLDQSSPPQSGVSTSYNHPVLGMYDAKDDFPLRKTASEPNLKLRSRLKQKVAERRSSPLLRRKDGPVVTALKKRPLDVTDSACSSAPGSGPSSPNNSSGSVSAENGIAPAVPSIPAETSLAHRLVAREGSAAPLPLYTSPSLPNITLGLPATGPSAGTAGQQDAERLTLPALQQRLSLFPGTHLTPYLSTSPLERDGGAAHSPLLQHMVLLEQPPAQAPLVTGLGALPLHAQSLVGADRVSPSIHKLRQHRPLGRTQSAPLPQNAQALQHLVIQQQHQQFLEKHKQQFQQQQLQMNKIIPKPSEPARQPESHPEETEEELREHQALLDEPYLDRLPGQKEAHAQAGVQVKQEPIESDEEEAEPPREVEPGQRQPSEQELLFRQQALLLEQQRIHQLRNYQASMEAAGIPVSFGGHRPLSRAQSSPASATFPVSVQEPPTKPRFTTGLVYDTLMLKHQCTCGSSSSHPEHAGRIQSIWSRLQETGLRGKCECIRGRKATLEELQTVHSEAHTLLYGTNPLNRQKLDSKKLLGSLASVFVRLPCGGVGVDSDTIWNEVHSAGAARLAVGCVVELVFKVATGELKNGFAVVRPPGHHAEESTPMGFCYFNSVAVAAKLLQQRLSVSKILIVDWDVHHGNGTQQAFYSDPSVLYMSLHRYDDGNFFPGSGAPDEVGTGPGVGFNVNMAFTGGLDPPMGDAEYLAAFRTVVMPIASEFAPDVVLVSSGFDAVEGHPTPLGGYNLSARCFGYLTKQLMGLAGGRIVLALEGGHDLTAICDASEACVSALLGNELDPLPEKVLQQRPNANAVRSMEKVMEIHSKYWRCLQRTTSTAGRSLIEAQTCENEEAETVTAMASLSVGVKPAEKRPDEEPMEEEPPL

Turning to `Cc1ccccc1C(=O)/C=C/c1cc(/C=C/C(=O)NO)n(C)c1`, the IC50 on Histone deacetylase HD2 came out at 270 nM; in [1] it was 400 nM; in [2] it was 60 nM. In test [3], the Fold selectivity turned out to be 7.

As for `Cn1cc(/C=C/C(=O)c2cccc(Cl)c2)cc1/C=C/C(=O)NO`, the IC50 on Histone deacetylase HD2 was found to be 24200 nM; in test [1] it was 31400 nM; in [2], 400 nM. Moreover, the Fold selectivity in [3] was determined as 78.

On to `Cc1ccc(C(=O)/C=C/c2cc(/C=C/C(=O)NO)n(C)c2)cc1`, for which the IC50 against Histone deacetylase HD2 came to 10200 nM; in test [1], 4800 nM; in [2], 500 nM. In test [3], this molecule gave a Fold selectivity of 10.

As to `C/C=C1\NC(=O)[C@H]2CSSCC/C=C/[C@H](CC(=O)N[C@H](C(C)C)C(=O)N2)OC(=O)[C@H](C(C)C)NC1=O` [ROMIDEPSIN], the EC50 at Histone deacetylase 1 [4] amounted to 36000 nM.

For `Cc1cccc(C(=O)/C=C/c2cc(/C=C/C(=O)NO)n(C)c2)c1`, the IC50 is 7900 nM at Histone deacetylase HD2, 2500 nM in test [1] and 200 nM in test [2]. For the same molecule, the Fold selectivity in test [3] was determined as 12.

On to `Cn1cc(/C=C/C(=O)c2ccc(Cl)cc2)cc1/C=C/C(=O)NO`, for which the IC50 amounted to 25200 nM on Histone deacetylase HD2, 29400 nM in test [1] and 18600 nM in test [2].

The molecule `CC(/C=C/C(=O)NO)=C\[C@@H](C)C(=O)c1ccc(N(C)C)cc1` [TRICHOSTATIN] returned an EC50 in test [5] of 8600 nM. Besides, the IC50 came out at 0.4 nM in test [1], 0.8 nM in [2] and 38 nM in [6].

As to `C[C@@H]1NC(=O)[C@H](CCCCCC(=O)NO)NC(=O)[C@H]2CCCN2C(=O)[C@H](C)NC1=O`, the IC50 against Histone deacetylase 4 was found to be 2.7 nM. For the same molecule, the EC50 in [7] was 19000 nM; on Histone deacetylase 1 [4] it was 1900 nM.

Turning to `O=C(CCCCC[C@@H]1NC(=O)[C@H]2CCCCN2C(=O)[C@H](Cc2ccccc2)NC(=O)[C@H](Cc2ccccc2)NC1=O)C1CO1` (some centres undefined) [TRAPOXIN A] (cyclo(FF[dPip][Aoe(9ξ)])), the EC50 is 820 nM on Histone deacetylase 1 [8] and 524000 nM in [7].

On Histone deacetylase 4, `C[C@@H]1NC(=O)[C@H](CCCCCC(=O)C2CO2)NC(=O)[C@H]2CCCN2C(=O)[C@H](C)NC1=O` (some centres undefined) displayed an IC50 of 0.3 nM. The EC50 in [7] was determined as 360000 nM; at Histone deacetylase 1 [4], 110 nM.

Take `Cn1cc(/C=C/C(=O)c2ccccc2)cc1/C=C/C(=O)NO`: the IC50 against Histone deacetylase HD2 was 280 nM; in test [1], 300 nM; in test [2], 200 nM.

Take `Cn1cc(/C=C/C(=O)c2ccccc2Cl)cc1/C=C/C(=O)NO`: the IC50 was found to be 5200 nM on Histone deacetylase HD2, 1600 nM in test [1] and 50 nM in test [2]. In addition, the Fold selectivity in test [3] amounted to 32.

For the origin of these results see ChEMBL document CHEMBL1145751, “Discovery of (aryloxopropenyl)pyrrolyl hydroxyamides as selective inhibitors of class IIa histone deacetylase homologue HD1-A” (J Med Chem, 2003).
